Bioassay records as filed in PubChem.
In the library only some 2.2% were active in any assay of this set; here they are far more common.
NS3 helicase inh: HCV NS3 helicase inhibition; NS3 helicase DNA unwinding, Cy5 molecular beacon fluorescence; inhibition, % at 10.9 µM; 290,000 compounds, 0.56% hits; AID 1800;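 active = inhibition above the mean of all tested compounds plus 3 SD, set per campaign, cut at about 35% in these data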
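System: Hepatitis C virus NS3 helicase domain fragment enzyme | Reagent: Annealed dual-labelled DNA beacon duplex, ATP-started | Compound dosing: 10.9 µM single point, 0.8% DMSO | Incubation: 1 h reaction at 25 °C, ATP-initiated | Technique: Cy5 fluorescence | Evaluation: Percent inhibition from t60/t0 fluorescence ratio | Benchmarks: Low DMSO, high thioflavine S at 110 µM | Replication: Singlicate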
GPR7 antagonist: human neuropeptides B/W receptor 1 antagonism; GPR7-expressing cells, fluorescence antagonist assay; inhibition, % at 4.4 µM; 290,000 compounds, 1.1% hits; AID 1861; in the data active = inhibition above about 16%, passing the limit was not always enough;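 note: cells stimulated with the agonist NPW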
core dimer inh: blocks dimerization of HCV core protein | 300,000 compounds, 0.33% hits | inhibition, % at 5 µM | AID 1899 | TR-FRET GST/Flag-core106 dimerization, 1536-well;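 active = inhibition above the mean of all tested compounds plus 3 SD, set per screening campaign, cut at about 45% in these data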
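System: GST/Flag-tagged HCV core106 proteins. Incubation: compound-protein-antibody incubation 4 h at 22.5 °C. Technique: HTRF with 340 nm excitation, 617/671 nm emission. Medium: KF-containing HEPES buffer, pH 7.45, DTT, CHAPS, BSA. Read-out: inhibition (%) from 671 over 617 nm ratio. Also added: Eu(K)-anti-GST 90 ng/mL plus XL665-anti-Flag 1 µg/mL.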
DNA FID counter: fluorescent intercalator displacement, NS3 helicase counter-screen. DNA fluorescent intercalator displacement, fluorescence. AID 1845. 290,000 compounds, 0.17% hits. inhibition, % at 7.9 µM; in the data active = inhibition above about 37%;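 note: higher means more ethidium bromide displaced from hairpin DNA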
DAGLB inh: blocks human DAGLB lipase activity; 340,000 compounds, 0.059% hits; HEK293T DAGLB membrane lysate, EnzChek fluorogenic substrate; inhibition, % at 5.17 µM; Q8NCG7; in the data active = inhibition above about 34%
GRK2 inh: blocks RNA aptamer binding to human GRK2; inhibition of aptamer binding, % at 10 µM; P25098; bead flow cytometry, FAM-aptamer displacement from GRK2; 330,000 compounds, 0.59% hits; AID 488847;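 active = inhibition of aptamer binding above 40%, roughly 3 SD of noise, on plates passing a quality check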;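 note: median bead fluorescence of bound FAM aptamer so fluorescent compounds give negative values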
Target sequence (P25098 whole entry, looked up): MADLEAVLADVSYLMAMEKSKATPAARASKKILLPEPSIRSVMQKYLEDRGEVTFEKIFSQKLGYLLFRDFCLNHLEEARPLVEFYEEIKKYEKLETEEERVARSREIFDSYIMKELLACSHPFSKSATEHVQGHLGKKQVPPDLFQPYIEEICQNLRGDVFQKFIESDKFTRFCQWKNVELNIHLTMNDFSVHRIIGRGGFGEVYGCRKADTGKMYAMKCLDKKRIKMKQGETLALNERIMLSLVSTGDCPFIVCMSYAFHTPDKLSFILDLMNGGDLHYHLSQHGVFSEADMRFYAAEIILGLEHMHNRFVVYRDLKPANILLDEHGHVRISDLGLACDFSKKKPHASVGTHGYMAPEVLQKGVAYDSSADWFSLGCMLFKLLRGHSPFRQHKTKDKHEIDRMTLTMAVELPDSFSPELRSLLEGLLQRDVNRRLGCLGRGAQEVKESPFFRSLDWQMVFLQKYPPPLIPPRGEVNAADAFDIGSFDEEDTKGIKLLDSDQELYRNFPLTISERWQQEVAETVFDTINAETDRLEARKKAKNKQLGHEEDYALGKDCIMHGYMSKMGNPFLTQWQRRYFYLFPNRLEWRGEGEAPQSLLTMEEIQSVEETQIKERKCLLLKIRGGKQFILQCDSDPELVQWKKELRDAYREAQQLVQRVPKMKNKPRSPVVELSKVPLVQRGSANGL
GRK2 CP1: human GRK2 inhibition confirmation, cherry pick 1 | shares compounds with GRK2 inh | bead-bound GRK2, FAM-aptamer displacement, flow cytometry | aptamer displacement, % at 10 µM | 2,000 compounds, 4% hits | AID 504451;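 active = aptamer displacement above 40%, near three times the noise of non-fluorescent compounds, on plates passing quality checks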;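 note: negative values mostly reflect intrinsic compound fluorescence rather than true enhancement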
Aptamer quench 1: quenches fluorescent RNA aptamer, GRK2 hit artifact; shares compounds with GRK2 inh; Fluorescent RNA aptamer beads, quenching, flow cytometry; active compounds read high; fluorescence change (kMESF span), kMESF (no concentration beside the values); 110 tested, under 10 active;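 active = compounds whose bead fluorescence drops by more than 37 kMESF across the dose range, marking them as dye quenchers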
FAM quench CP1: quenches fluorescent RNA aptamer, GRK2 hit artifact | fluorescence response (% of DMSO), % at 10 µM | shares compounds with GRK2 inh | 2,000 tested, under 10 active | Carboxyfluorescein RNA aptamer on beads, flow cytometry quenching; active compounds read low | AID 504580;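 active = compounds that quench the bead-bound fluorescent RNA probe, cutting fluorescence to under half of the solvent control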;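 note: counterscreen run without GRK2 so only probe quenching by compound is measured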
GRK2 CP2: human GRK2 inhibition confirmation, cherry pick 2 | shares compounds with GRK2 inh | bead-bound GRK2, FAM-aptamer displacement, flow cytometry | inhibition of aptamer binding, % at 10 µM | 360 tested, under 10 active | AID 504782;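 active = inhibition of aptamer binding above 40%, about triple the noise seen with nonglowing compounds, on plates passing quality control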;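 note: negative values mostly come from compounds that fluoresce themselves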
FAM quench CP2: quenches fluorescent RNA aptamer, GRK2 hit artifact | shares compounds with GRK2 inh | carboxyfluorescein RNA aptamer beads, flow cytometry quenching; active compounds read low | fluorescence response vs DMSO, % at 10 µM | 360 tested, under 10 active;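 active = response vs DMSO under 50%, meaning signal dropped by over half, treated as fluorescence quencher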;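 note: labelled aptamer on streptavidin beads without GRK2 as a quench counter-screen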
Each line names hits and unclear results; the compound was inactive in the other large screens (follow-up assays come after a bar, where shown).

CCC(c1nnc(SCc2nc3ccccc3s2)n1Cc1ccccc1)N(C)C (centres undefined)	none
COc1ccc(NC(=O)NC2CCCCCCC2)cc1	none
Cc1cc(-c2nc(-c3ccncc3)no2)ccc1[N+](=O)[O-]	none | GRK2 CP1 inactive | FAM quench CP1 inactive
CN1C(=O)CN(CCN2CC(=O)N(C)C(=O)C2)CC1=O	none (no result: NS3 helicase inh, GPR7 antagonist, core dimer inh, DNA FID counter, GRK2 inh)
O=C1C=C(O)c2cccc3cccc1c23	GRK2 inh 100 | GRK2 CP1 inactive | FAM quench CP1 inactive
CCOC(=O)C1(Cc2cccc(F)c2)CCN(CC(O)CO)CC1 (centres undefined)	GRK2 inh 78 | GRK2 CP1 inactive | FAM quench CP1 inactive
c1ccc(CCCCN2C(Nc3ccccc3)=NC[C@@H]2Cc2ccccc2)cc1	none (no result: NS3 helicase inh, GPR7 antagonist, DNA FID counter)
O=C(NCc1ccccc1)c1onc(CSc2ccccc2)c1C(=O)NCC1CC1	none (no result: NS3 helicase inh, GPR7 antagonist, DNA FID counter)
Cc1ccsc1C(=O)N1CCCC(CO)(Cc2ccccc2)C1 (centres undefined)	GRK2 inh 45 | GRK2 CP2 inactive | FAM quench CP2 inactive
Cn1cc(C(N)=O)c2ccccc21	none
Cc1ccc[n+](CC(=O)c2ccc(Br)cc2)c1	GRK2 inh 75 (no result: core dimer inh) | GRK2 CP1 inactive | FAM quench CP1 inactive
O=Cc1nc(-c2ccc(Cl)cc2)n2ccccc12	none
Nc1ccc2nc(-c3cccc(-c4nc5ccc(N)cc5[nH]4)n3)[nH]c2c1	none
CCCNC(=O)c1ccc(N2CCC3(CC2)CC(c2cccc(Br)c2)=NO3)c(NC(=O)c2ccc(Cl)c([N+](=O)[O-])c2)c1	none (no result: NS3 helicase inh, GPR7 antagonist, DNA FID counter, GRK2 inh)
Cc1ccc(NC(=O)CCNC(=O)Cn2cnc3ccccc3c2=O)cc1F	none
CC1SCC(=O)N(CC(=O)Nc2ccc3c(c2)OCCO3)C1=O (centres undefined)	none
Cc1cccc(C)c1-n1c(C)nn(-c2ncc(C(F)(F)F)cc2Cl)c1=O	GRK2 inh 90 | GRK2 CP1 inactive | FAM quench CP1 inactive
COCCNC(=O)c1ccc(N2CCCCC2)c(NS(=O)(=O)c2ccc(C)cc2)c1	none
CCCN(CC(=O)Nc1ccccc1C)C(=O)C1CC(=O)N(c2cccc(C)c2C)C1 (centres undefined)	none (no result: NS3 helicase inh, GPR7 antagonist, DNA FID counter) | GRK2 CP1 inactive | FAM quench CP1 inactive
N#CC1(NC(=O)CSc2nnc(Nc3ccccc3F)s2)CCCC1	none (no result: NS3 helicase inh, GPR7 antagonist, core dimer inh, DNA FID counter)
O=C(/C=C/c1ccccc1)C1C(=O)c2ccccc2C1=O	none
O=S(=O)(Cc1c(F)cccc1Cl)c1ncn[nH]1	none
Cc1ccc(-c2csc(NC(=O)c3cccc(C)c3)c2C(=O)O)cc1	none (no result: NS3 helicase inh, GPR7 antagonist, DNA FID counter)
CCN1C(=O)/C(=C\c2ccc(-c3cccc(C(=O)OC)c3)o2)SC1=Nc1ccc(C(=O)O)cc1	none (no result: DAGLB inh)
Cc1cc(Cl)cc(C)c1OCC(=O)NC1CCCCCC1	none (no result: NS3 helicase inh, GPR7 antagonist, core dimer inh, DNA FID counter)
CCN1/C(=C/c2ccc3cc(C)ccc3[n+]2CC)Sc2ccc3sccc3c21	GRK2 inh 84 (no result: NS3 helicase inh, GPR7 antagonist, DNA FID counter) | GRK2 CP1 89 | Aptamer quench 1 67 | FAM quench CP1 inactive
Cc1c(Br)c(C(=O)N2CCc3ccccc32)nn1C	none
